41 molecules from ChEMBL document CHEMBL1124388, “Cardiotonic agents. 1-Methyl-7-(4-pyridyl)-5,6,7,8-tetrahydro-3 (2H)-isoquinolinones and related compounds. Synthesis and activity” (J Med Chem, 1989) can be followed below.

The species named for assay [1] is Canis familiaris. In words: Positive inotropic effects in the propranolol induced heart failure model in the dog. The class given is functional, Canis lupus familiaris. In outline: (§1)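 Pentobarbital-anesthetized (30 mg/kg iv) mongrel dogs, 8–12 kg, either sex. Heart failure induced by propranolol, 4 mg/kg iv bolus then 0.1 mg/kg/min infusion. About 20 min later, compound given cumulatively into the femoral vein, one dose-response curve per animal. LV dp/dt max read by electronic differentiator. ED100 is the dose restoring pre-propranolol LV dp/dt max, taken from log dose-response. Highest dose tested 10 mg/kg. Three experiments unless stated.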

Assay [2] has as its system Canis familiaris. The assay can be described thus: Positive inotropic effects in the propranolol induced heart failure model in the dog; Inactive at 10 mg/kg. It counts as functional, organism-based. Set-up: dose 10 mg/kg. As to conditions: Canis lupus familiaris. The method, boiled down: as §1
Assay [3] is filed under the species Canis lupus familiaris. In words: Relative inhibition of canine PDE1 and PDE 3.
Assay [4] concerns the target Phosphodiesterase 1 (Canis familiaris). In words: Inhibition of canine Phosphodiesterase 1(PDE 1).
Assay [5] addresses Phosphodiesterase 3 (Canis familiaris). In words: Inhibition of canine Phosphodiesterase III (PDE 3).

The term IC50 denotes the concentration needed to halve the response being measured. The low end stands for greater potency in that assay, the high end for weaker potency in that assay.

The source made the active and inactive calls. The calls are words filed in the database; no cut-off is given here.

In turn, `COC1CCc2c(C#N)c(O)nc(C)c2C1` (centres undefined) gave an ED100 in assay [1] of 1 mg/kg. As for `CC(=O)c1c(O)nc2c(c1C)CC(c1ccncc1)CC2` (centres undefined), the ED100 result in assay [2] was “inactive”. Molecule `Cc1nc(O)c(C#N)c2c1CCCC2C` (centres undefined) showed an ED100 in assay [1] of 2 mg/kg. Still for that read-out and setting: to `Cc1nc(O)c(C)c2c1CC(c1ccncc1)CC2` (centres undefined) belongs 2 mg/kg. As to `Cc1nc(O)c(C#N)c2c1CC(c1ccc(CN(C)C)cc1)CC2` (centres undefined), in assay [2], the ED100 result is “inactive”.

Consider `Cc1nc(O)c(C#N)c2c1CC(c1ccccc1)CC2` (centres undefined), for which the ED100 in assay [1] was determined as 0.1 mg/kg. Regarding `CCCc1nc(O)c(C#N)c2c1CCCC2`, the ED100 entry in assay [2] is “inactive”. Turning to `COC1CCc2nc(O)c(C#N)c(C)c2C1` (centres undefined), the ED100 entry in assay [2] is “inactive”. `CCCc1c(O)nc(C)c2c1CCC(c1ccncc1)C2` (centres undefined) had an ED100 in assay [1] of 0.3 mg/kg. Regarding `Cc1nc(O)c(C(N)=O)c2c1CC(c1ccncc1)CC2` (centres undefined), in assay [2], the ED100 result is “inactive”. Take `Cc1nc(O)c(C=O)c2c1CC(c1ccncc1)CC2` (centres undefined): the ED100 result in assay [2] is “inactive”. For the molecule `Cc1c2c(c(C#N)c(=O)n1C)CCC(C)C2` (centres undefined), the ED100 result in assay [2] is “inactive”.

Take `Cc1c(C#N)c(O)nc2c1CC(C)CC2` (centres undefined): the ED100 result in assay [2] is “inactive”. Take `N#Cc1c(O)ncc2c1CCCC2`: the ED100 entry in assay [2] was “inactive”. For `Cc1nc(O)c(C#N)c2c1CC(c1ccc(N(C)C)cc1)CC2` (centres undefined), the ED100 result in assay [2] is “inactive”. In the case of `CCCCc1nc(O)c(C(C)=O)c2c1CC(c1ccncc1)CC2` (centres undefined), the ED100 result in assay [2] is “inactive”.

Molecule `CCc1c(O)nc(C)c2c1CCC(c1ccncc1)C2` (centres undefined) registered an ED100 in assay [1] of 0.02 mg/kg. Take `Cc1nc(O)c(C#N)c2c1CC(C)CC2` (centres undefined): the ED100 in assay [1] is 0.3 mg/kg. With `Cc1nc(O)c(C#N)c2c1CCC(c1ccncc1)C2` (centres undefined), in assay [2], the ED100 entry was “inactive”.

In assay [1], `CCC1CCc2c(C#N)c(O)nc(C)c2C1` (centres undefined) yielded an ED100 of 1 mg/kg. In the case of `CCCC(=O)c1c(O)nc(C)c2c1CCC(c1ccncc1)C2` (centres undefined), the ED100 entry in assay [2] was “inactive”. Take `Cc1nc(O)c(C#N)c2c1CCC(C)C2` (centres undefined): the ED100 in assay [1] was 1 mg/kg. On the same count and under the same terms, to `COc1ccc(C2CCc3c(C#N)c(O)nc(C)c3C2)cc1` (centres undefined) belongs 0.3 mg/kg; to `CCC(=O)c1c(O)nc(C)c2c1CCC(c1ccncc1)C2` (centres undefined), 4 mg/kg.

`Cc1nc(O)c([N+](=O)[O-])c2c1CC(c1ccncc1)CC2` (centres undefined) had an ED100 in assay [1] of 0.1 mg/kg. Take `Cc1[nH]c(=O)c(C#N)cc1-c1ccncc1` [MILRINONE]: in assay [1], the ED100 came to 0.1 mg/kg.

Take `Cc1nc(O)c(N)c2c1CC(c1ccncc1)CC2` (centres undefined): the ED100 in assay [1] came out at 0.2 mg/kg. As for `Cc1nc(O)c(C#N)c2c1CC(c1ccncc1)CC2` (centres undefined), the ED100 in assay [1] was 0.1 mg/kg. As to `Cc1nc(O)c(C#N)c2c1CCCC2`, the ED100 in assay [1] was found to be 3 mg/kg.

For `Cc1c(C#N)c(O)nc2c1CC(c1ccncc1)CC2` (centres undefined), in assay [2], the ED100 result is “inactive”. Consider `Cc1nc(O)c(C#N)c2c1CC(c1ccccn1)CC2` (centres undefined), for which the ED100 in assay [1] worked out at 0.3 mg/kg. For the molecule `Cc1c(C#N)c(O)nc2c1CCCC2`, in assay [2], the ED100 result is “inactive”.

In the case of `Cc1nc(O)c(C#N)c2c1CC(C(C)(C)C)CC2` (centres undefined), the ED100 result in assay [2] is “inactive”. On to `COCc1ccc(C2CCc3c(C#N)c(O)nc(C)c3C2)cc1` (centres undefined), for which the ED100 entry in assay [2] is “inactive”. For the molecule `CCc1nc(O)c(C(C)=O)c2c1CC(c1ccncc1)CC2` (centres undefined), the ED100 in assay [1] is 0.3 mg/kg. For `CCCCOC1CCc2c(C#N)c(O)nc(C)c2C1` (centres undefined), the ED100 entry in assay [2] was “inactive”.

On to `Cc1nc(O)c(C#N)c2c1C(C)CCC2` (centres undefined), for which, in assay [1], the ED100 is 3 mg/kg. In turn, `CC(=O)c1c(O)nc(C)c2c1CCC(c1ccncc1)C2` (centres undefined) returned an ED100 in assay [1] of 0.1 mg/kg. Besides, the Ratio in assay [3] was determined as 273. Further, the IC50 amounted to 409 µM in assay [4] and 1.5 µM in assay [5]. On to `Cc1nc(O)c(C#N)c2c1CC(c1cccnc1)CC2` (centres undefined), for which the ED100 in assay [1] is 0.1 mg/kg. In turn, `Cc1nc(O)cc2c1CC(c1ccncc1)CC2` (centres undefined) gave an ED100 in assay [1] of 0.3 mg/kg. `Cc1nc(O)c(C(=O)c2ccccc2)c2c1CC(c1ccncc1)CC2` (centres undefined): the ED100 entry in assay [2] was “inactive”.
